Assay results from ChEMBL document CHEMBL3872225, “Synthesis, binding assays, cytotoxic activity and docking studies of benzimidazole and benzothiophene derivatives with selective affinity for the CB2 cannabinoid receptor” (Eur J Med Chem, 2016).

How the values were obtained:
Cannabinoid receptor 1 = Cannabinoid receptor 1 (Homo sapiens, UniProt P21554); assay: Displacement of [3H]CP-55940 from human recombinant CB1 receptor expressed in HEK293 cell membranes incubated for 1.5 hrs
Method in brief: (§1)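 Membranes from HEK-293 cells overexpressing human CB1 or CB2 incubated with increasing compound concentrations and 0.5 nM [3H]CP-55,940 at 30 °C for 1.5 h. […] Selectivity index is Ki CB1/Ki CB2.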

[1] = molecular target: Cannabinoid receptor 1 (CB1) (Homo sapiens, UniProt P21554); assay: Displacement of [3H]CP-55940 from human recombinant CB1 receptor expressed in HEK293 cell membranes at 1 uM incubated for 1.5 hrs relative to control; conditions: probe [3H]CP-55940
Cannabinoid receptor 1 (CB1), sequence (P21554 whole entry): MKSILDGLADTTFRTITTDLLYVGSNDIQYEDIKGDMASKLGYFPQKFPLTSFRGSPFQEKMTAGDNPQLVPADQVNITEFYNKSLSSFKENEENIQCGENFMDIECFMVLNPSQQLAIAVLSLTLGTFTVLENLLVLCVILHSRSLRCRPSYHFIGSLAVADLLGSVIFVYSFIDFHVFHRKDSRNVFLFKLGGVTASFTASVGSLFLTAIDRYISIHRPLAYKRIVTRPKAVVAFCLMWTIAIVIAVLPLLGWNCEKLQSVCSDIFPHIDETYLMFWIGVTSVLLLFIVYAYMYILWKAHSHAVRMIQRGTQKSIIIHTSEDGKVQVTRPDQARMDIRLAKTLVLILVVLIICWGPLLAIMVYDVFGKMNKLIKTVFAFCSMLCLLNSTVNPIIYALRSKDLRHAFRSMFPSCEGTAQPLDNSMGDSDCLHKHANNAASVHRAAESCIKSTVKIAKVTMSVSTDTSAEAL
Method in brief: (§2)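 Single-point screen on HEK-293 membranes overexpressing human CB1 or CB2. […] Compounds displacing more than 50% at 1 μM went on to full curves.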

Cannabinoid receptor 2 [2] = molecular target: T1, Cannabinoid receptor 2 (Homo sapiens, UniProt P34972); assay: Displacement of [3H]CP-55940 from human recombinant CB2 receptor expressed in HEK293 cell membranes at 1 uM incubated for 1.5 hrs relative to control; method in brief: as §2
T1 sequence (P34972 whole entry): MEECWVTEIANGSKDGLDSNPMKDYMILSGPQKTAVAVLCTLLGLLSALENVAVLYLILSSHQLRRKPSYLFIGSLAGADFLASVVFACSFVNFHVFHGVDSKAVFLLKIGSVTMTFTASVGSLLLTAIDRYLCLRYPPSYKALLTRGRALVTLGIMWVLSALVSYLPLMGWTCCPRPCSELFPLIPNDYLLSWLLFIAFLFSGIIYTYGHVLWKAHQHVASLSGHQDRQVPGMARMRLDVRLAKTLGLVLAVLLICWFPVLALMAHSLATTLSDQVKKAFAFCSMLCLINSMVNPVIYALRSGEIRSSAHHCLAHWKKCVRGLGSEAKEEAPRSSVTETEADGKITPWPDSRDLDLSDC

Cannabinoid receptor 2 [3] = molecular target: T1, Cannabinoid receptor 2; assay: Displacement of [3H]CP-55940 from human recombinant CB2 receptor expressed in HEK293 cell membranes incubated for 1.5 hrs; method in brief: as §1
[4] = Cytotoxicity against human HeLa cells assessed as reduction in cell viability measured after 72 hrs by MTT assay; assay type: functional, cell-based
Method in brief: (§3)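 Cells kept in RPMI 1640 with 5% FBS, penicillin/streptomycin, 37 °C, 5% CO2. Seeded at 10,000 cells/well, then exposed to compounds at 0.001–10 μM in 5% FBS-RPMI for 72 h at 37 °C. MTT added for 4 h, formazan dissolved overnight in 10% SDS/0.1 mM HCl, absorbance read at 570 nm. […] Etoposide as positive control.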

[5] = Cytotoxicity against resistant human HCT116 cells assessed as reduction in cell viability measured after 72 hrs by MTT assay; assay type: functional, cell-based; conditions: HCT-116, 72 h; method in brief: as §3
[6] = Cytotoxicity against African green monkey Vero cells assessed as reduction in cell viability measured after 72 hrs by MTT assay; assay type: toxicity, cell-based; conditions: Chlorocebus sabaeus (African green monkey); method in brief: as §3
[7] = Cytotoxicity against human HL60 cells assessed as reduction in cell viability measured after 72 hrs by MTT assay; assay type: functional, cell-based; conditions: HL-60, 72 h; method in brief: as §3
[8] = Cytotoxicity against human H1975-1 cells assessed as reduction in cell viability measured after 72 hrs by MTT assay; assay type: functional, cell-based; method in brief: as §3
Homo sapiens = species on record: Homo sapiens; assay: Selectivity index, ratio of Ki for displacement of [3H]CP-55940 from human recombinant CB1 receptor to Ki for displacement of [3H]CP-55940 from human recombinant CB2 receptor; method in brief: as §1

Cannabinoid receptor 1, sequence (P21554 whole entry): as the sequence (P21554 whole entry) above

| SMILES | IC50 (Cannabinoid receptor 1) [µM] | Ki (Cannabinoid receptor 1) [µM] | inhibition at 1.5 h, 1 µM [1] [%] | inhibition (Cannabinoid receptor 2 [2]) [%] | IC50 (Cannabinoid receptor 2 [3]) [µM] | Ki (Cannabinoid receptor 2 [3]) [µM] | IC50 [4] [µM] | IC50 [5] [µM] | IC50 at 72 h [6] [µM] | IC50 [7] [µM] | IC50 [8] [µM] | Ratio Ki (Homo sapiens) |
| --- | --- | --- | --- | --- | --- | --- | --- | --- | --- | --- | --- | --- |
| CCCc1nc2ccccc2n1C(=O)c1cccc2ccccc12 | > 10 | > 10 | > 50 | > 50 | > 10 | > 10 | > 10 | 2.4 | > 10 | 0.1 | > 10 |  |
| CC(C)Cc1nc2ccccc2n1C(=O)c1cccc2ccccc12 | > 10 | > 10 | > 50 | > 50 | 0.5 | 0.1 | > 10 | 2.17 | > 10 | 0.094 | > 10 | > 100 |
| COc1ccc(C(=O)n2c(-c3ccc(OC)cc3)nc3ccccc32)cc1 | > 10 | > 10 | > 50 | > 50 | 5.9 | 1.5 | > 10 | > 10 | > 10 | 0.175 | > 10 | > 6.7 |
| CCCCCc1sc2ccccc2c1C(=O)c1ccc(OC)cc1 | > 10 | > 10 | > 50 | > 50 | 1.2 | 0.3 | > 10 | > 10 | > 10 | 0.083 | > 10 | > 33 |
| O=C(c1cccc2ccccc12)n1c(C2CCC2)nc2ccccc21 | 9.7 | 5.8 | > 50 | > 50 | 5.5 | 1.4 | > 10 | > 10 | > 10 | 0.18 | > 10 | 4.14 |
| COc1ccc(C(=O)c2c(CC(C)C)sc3ccccc23)cc1 | 7.6 | 4.6 | > 50 | > 50 | 0.7 | 0.1 | > 10 | > 10 | > 10 | 0.066 | > 10 | 46 |
| CCc1sc2ccccc2c1C(=O)c1cccc2ccccc12 | 8.4 | 5.1 | > 50 | > 50 | 2.9 | 0.7 | > 10 | > 10 | > 10 | 0.099 | > 10 | 7.28 |
| CC(C)(C)c1nc2ccccc2n1C(=O)c1cccc2ccccc12 | > 10 | > 10 | > 50 | > 50 | 0.3 | 0.08 | > 10 | > 10 | > 10 | 0.13 | > 10 | > 125 |
| COc1ccc(-c2sc3ccccc3c2C(=O)c2cccc3ccccc23)cc1 | 8.4 | 5.1 | > 50 | > 50 | 1.4 | 0.3 | > 10 | > 10 | > 10 | 0.071 | > 10 | 17 |
| CC(C)c1nc2ccccc2n1C(=O)c1cccc2ccccc12 | > 10 | > 10 | > 50 | > 50 | 2.1 | 0.5 | > 10 | 4.41 | 7.23 | 0.07 | > 10 | > 20 |
| COc1ccc(-c2nc3ccccc3n2C(=O)c2cccc3ccccc23)cc1 | 8.1 | 4.9 | > 50 | > 50 | 7.7 | 1.9 | > 10 | 1.7 | > 10 | 0.146 | > 10 | 2.57 |
| COc1ccc(C(=O)n2c(C)nc3ccccc32)cc1 | > 10 | > 10 | > 50 | > 50 | > 10 | > 10 | > 10 | 0.01 | 1.23 | 0.057 | > 10 |  |
| COc1ccc(C(=O)n2c(CC(C)C)nc3ccccc32)cc1 | > 10 | > 10 | > 50 | > 50 | > 10 | > 10 | > 10 | 3.56 | > 10 | 0.034 | > 10 |  |
| CCCc1sc2ccccc2c1C(=O)c1cccc2ccccc12 | 1 | 0.6 | > 50 | > 50 | 4.3 | 1 | > 10 | > 10 | > 10 | 0.13 | > 10 | 0.6 |
| Cc1c(C(=O)c2cccc3ccccc23)c2cccc3c2n1[C@H](CN1CCOCC1)CO3 [WIN-552122] |  |  |  |  |  |  | 0.98 | 0.92 | 0.31 | 0.007 | 3.8 |  |
| COc1cc([C@@H]2c3cc4c(cc3[C@@H](O[C@@H]3O[C@@H]5CO[C@@H](C)O[C@H]5[C@H](O)[C@H]3O)[C@H]3COC(=O)[C@H]23)OCO4)cc(OC)c1O [ETOPOSIDE] |  |  |  |  |  |  | 8.2 | 2.8 | 1.5 | 2.1 | 9.5 |  |
| Cc1nc2ccccc2n1C(=O)c1cccc2ccccc12 | > 10 | > 10 | > 50 | > 50 | > 10 | > 10 | > 10 | > 10 | > 10 | 0.093 | > 10 |  |
